Screening data: PubChem, several laboratories
Sampled rows, rich in hits. Any-hit rate of the full collection: about 2.1%.
SR-BI DiI inh: blocks mouse SR-BI lipid uptake from DiI-HDL | ldlA[mSR-BI] CHO cells, DiI-HDL uptake fluorescence, 3 h | inhibition, % at 12.5 µM | hit rate 0.96% among 320,000;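 active means mean replicate inhibition of at least 70% and a set share of replicates each scoring 70 or more; inconclusive means meets just one of the two criteria; inactive means fails both criteria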
dFosB act-1: activators of mouse delta FosB homodimer. P13346. purified delta FosB, TAMRA-CDK5 oligo fluorescence polarization; percent of positive-control signal above neutral wells. activation, % at 25 µM. AID 493131. hit rate 0.99% among 340,000;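 active means mean activation above about 17%, with every replicate also reaching it, limit read from the data, passing the limit was not always enough; inconclusive means only one of the two conditions met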
SR-BI uptake up: activators of SR-BI mediated HDL lipid uptake. activation, % at 12.5 µM. hit rate 0.096% among 320,000. CHO ldlA[mSR-BI] cells, DiI-HDL uptake fluorescence, 3 h; 100 = double the neutral-control signal;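 active means mean replicate activation of at least 60% and every replicate at or above 60%; inconclusive means mean or all-replicate condition met, but not both; inactive means mean below 60% and not all replicates reaching 60%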
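System: CHO ldlA[mSR-BI] cells / Medium: HEPES-buffered (25 mM, pH 7.4) F12 plus 0.5% BSA / Probe or stimulus: labelled HDL, 10 µg/mL / Doses: single compound concentration, delivered by pin transfer / Schedule: 3 h, 37 °C / Measured by: DiI fluorescence, bottom read / Measure: cell-associated DiI fluorescence as measure of HDL uptake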
CDK5 inh: CDK5/p35 (human) kinase inhibition; AID 488839; Q00535+Q15078; Recombinant CDK5/p35, ADP-Glo luminescence, 60 min; inhibition, % at 10 µM; hit rate 0.01% among 330,000;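 active means highest replicate inhibition of at least 50% and at least 75% of replicates reaching 50%; inconclusive means only one of the two criteria met; inactive means both criteria failed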
Target sequence (Q00535 whole entry, looked up): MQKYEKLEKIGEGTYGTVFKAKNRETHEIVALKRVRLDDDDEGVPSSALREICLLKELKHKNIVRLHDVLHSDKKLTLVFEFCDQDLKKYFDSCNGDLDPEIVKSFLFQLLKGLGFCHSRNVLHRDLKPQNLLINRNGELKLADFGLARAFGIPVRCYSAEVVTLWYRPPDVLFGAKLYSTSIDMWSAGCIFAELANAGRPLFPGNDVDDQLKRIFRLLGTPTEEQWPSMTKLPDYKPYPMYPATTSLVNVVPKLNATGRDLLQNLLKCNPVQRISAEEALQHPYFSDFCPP
Target sequence (Q15078 whole entry, looked up): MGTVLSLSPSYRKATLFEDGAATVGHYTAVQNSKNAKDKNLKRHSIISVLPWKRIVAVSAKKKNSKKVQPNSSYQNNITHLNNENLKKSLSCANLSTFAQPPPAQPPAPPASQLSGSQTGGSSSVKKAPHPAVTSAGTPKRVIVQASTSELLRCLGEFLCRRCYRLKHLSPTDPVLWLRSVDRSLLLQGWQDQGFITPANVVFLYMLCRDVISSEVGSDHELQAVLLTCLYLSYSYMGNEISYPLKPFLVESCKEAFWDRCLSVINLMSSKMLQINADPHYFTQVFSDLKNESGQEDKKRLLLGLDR
PKA-R2B act: PKA-R2B complex activation; P22694+P31323; PKA-R2B holoenzyme dissociation, Cy5-IP20 fluorescence polarization; R2B truncated from residue 108, S112A mutant; 0% DMSO only, 100% 113 µM cGMP; activation, % at 11.4 µM; hit rate 0.079% among 340,000; AID 504700;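 active means activation above a cutoff set at the mean over all compounds plus 3 SD, cut at about 18% in these data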;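 further: higher means more holoenzyme dissociation and a rise in polarization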
PKA-R1A act: activators of PKA-R1A complex. PKA-R1A dissociation, Cy5-IP20 fluorescence polarization; scaled: DMSO 0%, 113 µM cGMP 100%. activation, % at 11.4 µM. hit rate 0.083% among 340,000. AID 504707;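 active means percent activation above the mean of all tested compounds plus 3 SD, cut at about 19% in these data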;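 further: higher means more PKAc released from R1A so a rise in polarization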
dFosB act-2: delta FosB (mouse) homodimer activation. shares compounds with dFosB act-1. purified delta FosB, TAMRA-CDK5 oligo fluorescence polarization; normalised: neutral wells 0, positive control 100. activation, % at 24.9 µM. 2,400 tested, under 10 active. AID 588690;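 active means highest replicate activation at or above 34% and every replicate reaching that threshold; inconclusive means meets only one of the two criteria; inactive means meets neither criterion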;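 further: higher polarization means more probe DNA bound by delta FosB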
Hits are given with their value; i = inactive; ? = inconclusive; nt = no result given.

SMILES	SR-BI DiI inh	dFosB act-1	SR-BI uptake up	CDK5 inh	PKA-R2B act	PKA-R1A act	dFosB act-2
COc1ccc(CC(=O)NNS(=O)(=O)c2ccccc2[N+](=O)[O-])cc1OC	i	i	i	i	i	i	nt
CC(=O)[C@H]1CC[C@H]2[C@@H]3CCC4=CC(=O)CC[C@]4(C)[C@H]3[C@H](O)C[C@]12C	i	i	i	i	i	i	nt
CCN(CC(=O)Nc1ccc(NC(C)=O)cc1)C(=O)C1(c2ccccc2)CC1	i	i	i	i	i	i	nt
C#CCOCCOCCOCCNc1nc(N2CCN(C(=O)[C@H](CCCN=C(N)N)n3cc(C(N)[C@@H](C)CC)nn3)CC2)nc(N2CCN(C(=O)[C@H](CCC(=O)O)n3cc([C@@H](N)CCCCN)nn3)CC2)n1 (some centres not stated)	i	i	i	i	i	i	nt
O=C(Nc1ccc(Br)cn1)c1cccc(C(=O)Nc2ccc(Br)cn2)c1	i	i	i	i	i	i	nt
O=C(N/N=C\c1ccc(CNS(=O)(=O)c2ccc(Cl)cc2)o1)C(=O)Nc1ccc(Oc2ccccc2)cc1	i	i	i	nt	i	i	nt
COc1cccc(C(=O)N=c2sc3cc(S(C)(=O)=O)ccc3n2C)c1	i	27.2	i	i	nt	nt	i
Cc1cc(C)c2sc(N(CCN(C)C)C(=O)c3ccc4ccccc4c3)nc2c1	i	38.9	i	nt	i	i	i
O=C(COC(=O)CNC(=O)c1sc2ccccc2c1Cl)Nc1c(Cl)cc(Cl)cc1Cl	i	40	i	i	i	i	i
O=C(NCC1CCCCC1)c1ccc(F)cc1Cl	i	i	i	i	i	i	nt
O=C(NNC(=O)c1ccc(-c2ccccc2)cc1)Nc1ccc(F)cc1F	i	30	i	i	i	i	i
CCCCc1ccc(NC(=O)N2CCN(c3cc(C)nc4ccccc34)CC2)c(C)c1	i	37.4	i	i	i	i	i
COc1ccc2c(c1)c(=O)c(C(=O)c1ccc(C)cc1)cn2CC(=O)Nc1ccc(F)cc1	i	22.4	i	i	i	i	i
CC(NC(=O)CN1C(=O)NC2(CCCCCC2)C1=O)c1ccccc1 (configuration not stated)	i	i	i	i	i	i	nt
Cc1cc(C)c(S(=O)(=O)N2CCc3ccccc32)c(C)c1	i	27	i	i	i	i	i
Cc1cc(NC(=O)CSc2nnc(NCc3ccccc3)s2)no1	nt	22	nt	i	i	i	i
COc1ccc(C(=O)Nc2ccccc2C(=O)NC(Cc2ccc(O)cc2)C(=O)NNC(=O)c2ccc(C)cc2)cc1 (configuration not stated)	i	100	i	i	i	i	i
COc1ccc2c(c1)c(CC(=O)Nc1ccc(C)cc1)c(C)n2C(=O)c1ccc(Cl)cc1	i	20.5	i	i	i	i	i
CN(C)CCCNC(=S)N(Cc1cccs1)Cc1cc2cc3c(cc2[nH]c1=O)OCCO3	i	32	i	i	i	i	i
COc1cccc(Nc2nc3ccc(C(=O)c4ccccc4)cc3n3cnnc23)c1	nt	19	nt	i	i	i	i
Nc1ccc(-c2cc3ccccc3oc2=O)cc1	i	i	i	i	i	i	nt
COc1cc(NC(=O)C2Cc3ccccc3CN2S(C)(=O)=O)cc(OC)c1 (configuration not stated)	i	23	i	i	i	i	i
COc1cc(OC)c(/C=C2\SC(=O)N(CC(=O)Nc3ccccc3F)C2=O)c(OC)c1	i	23.4	i	i	i	i	i
Cc1cc(Nc2ncc(Cl)cc2Cl)n(-c2ccccc2C)n1	i	i	i	i	i	i	nt
Cc1ccccc1OCCOc1cccc(/C=N/NC(=O)Cc2nnc(N)s2)c1	i	48.5	i	i	i	i	i
SMILES	SR-BI DiI inh	dFosB act-1	SR-BI uptake up	CDK5 inh	PKA-R2B act	PKA-R1A act	dFosB act-2
Cn1c(N)c(S(=O)(=O)NCc2ccc(F)cc2)c(=O)n(C)c1=O	i	i	i	i	i	i	nt
COc1ccc2[nH]c(=O)c(CN(C(C)=O)c3ccc(C)cc3C)cc2c1	i	i	i	i	i	i	nt
CCC(C)(C)C1CCC2(CC1)NC(=O)N(CC(=O)N1CCN(S(=O)(=O)c3cc(C)ccc3C)CC1)C2=O (configuration not stated)	i	45.3	i	i	i	i	i
Cc1nc(C)c(-c2csc(Nc3ccc(Cl)cn3)n2)s1	nt	nt	nt	nt	i	i	nt
O=C(NNC(=O)c1cccc(S(=O)(=O)N2CCN(c3ccccc3)CC2)c1)c1ccc(Cl)cc1	i	57.6	i	nt	i	i	i
O=C(COC(=O)c1ccc(Cl)c(S(=O)(=O)N2CCCCC2)c1)NC1CCCCC1	nt	nt	nt	nt	i	i	nt
Cc1ccc(NC(=O)c2ncc(Cl)c(Cl)c2Cl)cc1C	i	26.4	i	i	i	i	i
CN(C)S(=O)(=O)N1CCC(Oc2cccc(C(=O)N3CCCCCCC3)c2)CC1	i	i	i	i	i	i	nt
O=C(NCc1cccnc1)C1CCN(S(=O)(=O)c2cc(Cl)ccc2Cl)CC1	i	i	i	i	i	i	nt
O=C(/C=C/c1ccccc1)NC(NC(=S)Nc1ccc(Cl)cc1)C(Cl)(Cl)Cl (configuration not stated)	i	24	i	i	i	i	i
COc1cc(C(=O)NCc2ccc(C)cc2)ccc1OCc1c(C)noc1C	i	25.0	i	i	i	i	i
COc1ccc(C(=O)Oc2cc(C)c(CN3CCOCC3)cc2C)cc1OC	i	i	i	i	i	i	nt
CCOC(=O)c1c(NC(=O)C(NCCN(C)C)c2ccccc2)sc2c1CCCC2 (configuration not stated)	i	34	i	i	i	i	?
Cc1ccc(O)c(C(=O)c2cc(C#N)c3nc4ccccc4n3c2)c1	i	24.0	i	i	i	i	i
O=C(N/N=C/c1ccc([N+](=O)[O-])cc1)c1cccc(N2CCCC2=O)c1	i	i	i	i	i	i	nt
CN(c1ccccc1)S(=O)(=O)c1ccc(Cl)c(C(=O)Nc2ccc(-c3nc4ccccc4[nH]3)cc2)c1	i	44.0	i	i	i	i	i
COCCn1cnc2c1c(=O)n(CC(=O)Nc1cc(C)on1)c(=O)n2Cc1ccccc1	i	i	i	i	i	i	nt
Cc1nnc(-c2cnn(C)c2N)n1CCCN(C)C	i	i	i	i	i	i	nt
O=C1COc2ccc(C(=O)CSc3nnc(NCc4ccccc4)s3)cc2N1	nt	43	nt	i	i	i	i
COc1ccccc1C(CNC(=O)C(CCSC)NC(=O)c1ccccc1Cl)N1CCCC1 (configuration not stated)	i	i	i	i	i	i	nt
COc1ccc(C(=O)Nc2ccccc2C(=O)NC(Cc2ccc(O)cc2)C(=O)NNC(=O)c2ccccc2)cc1 (configuration not stated)	i	i	i	i	i	i	nt
CC(=O)Nc1ccc(C(=O)OCc2ccc(Cl)cc2)cc1	i	i	i	i	i	i	nt
CCOc1ccc2[nH]c(C(=O)N/N=C/c3ccc(OC)cc3)cc2c1	i	i	i	i	i	i	nt
Cc1ccn2c(NC3CCCC3)c(-c3ccccn3)nc2c1	i	i	i	i	i	i	nt
